Here are results for ten compounds from ChEMBL document CHEMBL1134728, “Heterocyclic substituted anthralin derivatives as inhibitors of keratinocyte growth and inducers of differentiation” (Bioorg Med Chem Lett, 2001).

Assay [1] can be described thus: Deoxyribose degradation measured as hydroxyl radical generation in HaCaT cell at 75 uM expressed as malondialdehyde released. It counts as functional, Homo sapiens.
Assay [2] can be described thus: Antiproliferative activity against growth of HaCaT cell was determined. It counts as functional, cell-based. To be noted: Homo sapiens.
Assay [3] is described as follows: Compound was tested for the induction of HaCaT keratinocyte differentiation at 10 uM expressed as the amount of cross-linked protein in cornified envelope assay. It counts as functional, Homo sapiens. Summed up:
(§1)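 Terminal differentiation of HaCaT keratinocytes measured as insoluble cross-linked protein envelopes, using a modified method; protein in envelope preparations quantified by Bradford. Value is the difference in cross-linked protein per mg protein between treated and vehicle-control cells; means ± SEM of three independent experiments; significance vs vehicle p < 0.05.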

Assay [4] in a line: Compound was tested for the induction of HaCaT keratinocyte differentiation at 1 uM expressed as the amount of cross-linked protein in cornified envelope assay. It counts as functional, Homo sapiens. The essentials:
as §1

The nature of assay [5]: Compound was tested for the induction of HaCaT keratinocyte differentiation at 5 uM expressed as the amount of cross-linked protein in cornified envelope assay. It counts as functional, Homo sapiens. Summed up: as §1
The nature of assay [6]: Activity of LDH release in HaCaT cells after treatment with 2 uM concentration of the compound. It counts as functional, Homo sapiens. The essentials: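 LDH activity (mU) released into the HaCaT culture medium after compound treatment, taken as a marker of plasma membrane integrity and cytotoxicity; compared against vehicle controls; N=3.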
Background: Release of lactate dehydrogenase indicates damage to the cell membrane.

With `O=C1c2c(O)cccc2C(C(=O)c2ccccc2)c2cccc(O)c21`, in assay [1], the DD was 2.31 uM mM-1. This compound registered an IC50 in assay [2] of more than 5000 nM.
With `O=C1c2c(O)cccc2C(C(=O)c2ccsc2)c2cccc(O)c21`, the “Amount of cross-linked protein” value is recorded as 3.4 (ug of cross-linked protein) (mg of protein)-1 in assay [3], -0.6 (ug of cross-linked protein) (mg of protein)-1 in assay [4] and 0.6 (ug of cross-linked protein) (mg of protein)-1 in assay [5]. Further, in assay [1], the DD was 0.82 uM mM-1. Moreover, the IC50 in assay [2] is more than 5000 nM.
In turn, `O=C1c2c(O)cccc2C(C(=O)/C=C/c2cccs2)c2cccc(O)c21` registered an LDH release in assay [6] of 166 mU. For the same compound, the figures for the “Amount of cross-linked protein” value in assay [3], in assay [4] and in assay [5] were 5.6 (ug of cross-linked protein) (mg of protein)-1, 2 (ug of cross-linked protein) (mg of protein)-1 and 5 (ug of cross-linked protein) (mg of protein)-1, respectively. The DD in assay [1] is recorded as 1.13 uM mM-1. In addition, the IC50 in assay [2] is 4200 nM.
The compound `O=C1c2c(O)cccc2C(C(=O)c2ccc[nH]2)c2cccc(O)c21` returned an LDH release in assay [6] of 202 MU. Moreover, the results for the “Amount of cross-linked protein” value in assay [3], in assay [4] and in assay [5] were 6.5 (ug of cross-linked protein) (mg of protein)-1, 2.3 (ug of cross-linked protein) (mg of protein)-1 and 5.7 (ug of cross-linked protein) (mg of protein)-1, respectively. Besides, the DD in assay [1] is on record as 1.77 uM mM-1. The compound also yielded an IC50 in assay [2] of 600 nM.
In turn, `O=C1c2c(O)cccc2C(C(=O)c2cc3ccccc3[nH]2)c2cccc(O)c21` returned an LDH release in assay [6] of 167 mU. For the same compound, the figures for the “Amount of cross-linked protein” value in assay [3], in assay [4] and in assay [5] were 5.7 (ug of cross-linked protein) (mg of protein)-1, 2 (ug of cross-linked protein) (mg of protein)-1 and 4.8 (ug of cross-linked protein) (mg of protein)-1, respectively. In addition, the DD in assay [1] is listed as 0.17 uM mM-1. Moreover, the IC50 in assay [2] amounted to 700 nM.
For `O=C1c2c(O)cccc2C(C(=O)c2ccco2)c2cccc(O)c21`, the LDH release in assay [6] was determined as 242 mU. Further, the “Amount of cross-linked protein” value in assay [3] is on record as 5.8 (ug of cross-linked protein) (mg of protein)-1; in assay [4] it was 0.5 (ug of cross-linked protein) (mg of protein)-1; in assay [5] it was 3.5 (ug of cross-linked protein) (mg of protein)-1. For the same compound, in assay [1], the DD is on record as 0.41 uM mM-1. In addition, inhibition in assay [2] was half-maximal at 1200 nM (IC50).
Regarding `O=C1c2c(O)cccc2C(C(=O)c2cccs2)c2cccc(O)c21`, the “Amount of cross-linked protein” value in assay [3] is given as 3.7 (ug of cross-linked protein) (mg of protein)-1; in assay [4], -0.9 (ug of cross-linked protein) (mg of protein)-1; in assay [5], 0.7 (ug of cross-linked protein) (mg of protein)-1. Moreover, the DD in assay [1] is 0.65 uM mM-1. In assay [2], the IC50 is more than 5000 nM.
In assay [6], `O=C1c2c(O)cccc2C(C(=O)/C=C/c2ccco2)c2cccc(O)c21` showed an LDH release of 147 mU. In addition, the “Amount of cross-linked protein” value is 1.9 (ug of cross-linked protein) (mg of protein)-1 in assay [3], -0.2 (ug of cross-linked protein) (mg of protein)-1 in assay [4] and 0.6 (ug of cross-linked protein) (mg of protein)-1 in assay [5]. Besides, the DD in assay [1] is reported as 1.69 uM mM-1. For the same compound, in assay [2], the IC50 amounted to 1500 nM.
As for `O=C1c2c(O)cccc2Cc2cccc(O)c21` [ANTHRALIN], the LDH release in assay [6] was 294 mU. For the same compound, the “Amount of cross-linked protein” value is reported as 5.8 (ug of cross-linked protein) (mg of protein)-1 in assay [3], 3.7 (ug of cross-linked protein) (mg of protein)-1 in assay [4] and 4.9 (ug of cross-linked protein) (mg of protein)-1 in assay [5]. In addition, the DD in assay [1] was 2.89 uM mM-1. In assay [2], the IC50 came to 700 nM.
As for `O=C1c2cccc(O)c2C(=O)c2c(O)cccc21` [DANTHRON], the entries for the “Amount of cross-linked protein” value in assay [3], in assay [4] and in assay [5] were 0 (ug of cross-linked protein) (mg of protein)-1, 0.6 (ug of cross-linked protein) (mg of protein)-1 and -0.1 (ug of cross-linked protein) (mg of protein)-1, respectively.

For orientation: IC50 means the concentration at which inhibition is half-maximal. A lower IC50 goes with greater potency in that assay.
